Series [1] has as its target T1, Broad substrate specificity ATP-binding cassette transporter ABCG2 (Homo sapiens, UniProt Q9UNQ0).
T1 sequence (Q9UNQ0 whole entry): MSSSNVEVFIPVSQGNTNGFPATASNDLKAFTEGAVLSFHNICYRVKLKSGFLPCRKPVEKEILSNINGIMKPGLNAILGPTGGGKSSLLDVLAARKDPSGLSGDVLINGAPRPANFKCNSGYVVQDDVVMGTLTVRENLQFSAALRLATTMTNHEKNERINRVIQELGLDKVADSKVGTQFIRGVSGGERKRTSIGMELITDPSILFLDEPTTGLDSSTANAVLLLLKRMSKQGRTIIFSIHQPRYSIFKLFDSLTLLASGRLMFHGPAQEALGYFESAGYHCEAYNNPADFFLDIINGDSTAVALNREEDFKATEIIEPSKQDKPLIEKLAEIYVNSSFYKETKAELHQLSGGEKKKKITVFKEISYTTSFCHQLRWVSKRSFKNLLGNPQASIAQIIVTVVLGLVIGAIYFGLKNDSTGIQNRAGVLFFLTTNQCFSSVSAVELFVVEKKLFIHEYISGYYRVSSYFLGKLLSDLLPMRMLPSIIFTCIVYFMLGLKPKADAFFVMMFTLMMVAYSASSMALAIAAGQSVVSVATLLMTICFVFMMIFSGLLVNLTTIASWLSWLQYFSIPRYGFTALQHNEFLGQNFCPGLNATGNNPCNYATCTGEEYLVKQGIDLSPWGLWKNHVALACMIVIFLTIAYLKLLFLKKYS
The series can be described thus: Reversal of ABCG2 (unknown origin)-mediated multidrug resistance in human S1-M1-80 cells assessed as fold-change in mitoxantrone IC50 at 0.5 uM after 72 hrs by MTT assay relative to mitoxantrone IC50. It counts as cell-based. As to conditions: s1-m1-80, 72 h; call rule not given here. In a few lines:
(§1)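 Cells held drug-free 7 days, seeded at 5000 per well for 24 h, then exposed 72 h to mitoxantrone or topotecan dilutions with DMSO (≤0.5%), LCA 0.5–3.0 μM, or Ko143 1.0 μM. Viability was read by MTT. IC50 came from fitted dose-response curves of three independent experiments. Fold-reversal = IC50 without modulator divided by IC50 with modulator.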
(Tetrazolium dyes change colour on reduction, which living cells bring about.)

Series [2] has as its system HEK293. Kind of series: Cytotoxicity against HEK293 cells after 72 hrs by CCK8 assay. The following applies: Homo sapiens, HEK293, 72 h. It is filed as cell-based. In a few lines:
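Cells seeded at 5000/well, allowed 24 h, then exposed to a concentration series for 72 h at 37 °C in DMSO vehicle (up to 0.5% v/v). HEK293 lines were read with CCK-8 and cancer lines with MTT. IC50 was taken from fitted dose-response curves over at least three independent experiments. Lines were kept drug-free for 7 days before assay.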

Series [3] concerns the target T2, Multidrug resistance-associated protein 1 (Homo sapiens, UniProt P33527). The series can be described thus: Modulation of human ABCC1 expressed in HEK293/MRP1 cells assessed as increase in intracellular calcein-AM accumulation at 20 uM incubated for 10 mins by FACScan flow cytometry. It is filed as cell-based. In a few lines: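 Cells held drug-free 7 days. 3 × 10^5 cells in IMDM with 5% FCS were loaded with calcein-AM for 10 min, with or without 20 μM LCA. Reference inhibitors were tariquidar 3 μM (ABCB1) and MK-571 25 μM (ABCC1). Calcein fluorescence (ex 485/em 535 nm) was read by flow cytometry; at least three independent experiments.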

In series [4] the test system is HEK293. Kind of series: Effect on Colchicine-induced cytotoxicity against HEK293 cells assessed as fold change in colchicine IC50 at 0.5 uM after 72 hrs by CCK8 assay relative to colchicine IC50. It is filed as cell-based. The following applies: human, hek293, 72 h. In a few lines: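 Reversal assay in parental pcDNA-HEK293 and transfected HEK293 lines (ABCB1 for colchicine, ABCC1 for etoposide, ABCG2 for mitoxantrone/topotecan). Substrate drug series was given with or without nontoxic modulator (0.5, 1.0, 2.0 or 3.0 μM) for 72 h, with a CCK-8 read-out. Fold-reversal is substrate IC50 without modulator divided by IC50 with modulator. Three independent experiments.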

In series [5] the target is T1, Broad substrate specificity ATP-binding cassette transporter ABCG2. The series can be described thus: Reversal of ABCG2 (unknown origin)-mediated multidrug resistance in human H460-MX20 cells assessed as fold change in topotecan IC50 at 1 uM after 72 hrs by MTT assay relative to topotecan IC50. It is filed as cell-based. Put shortly:
as §1

Series [6] shares this target. The series can be described thus: Reversal of human ABCG2-mediated multidrug resistance in HEK293/R482 cells assessed as fold-change in topotecan IC50 at 2 uM after 72 hrs by CCK8 relative to topotecan IC50. It is filed as cell-based. In a few lines: (§2)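 Cells were seeded at 5000/well for 24 h, then given colchicine, etoposide, mitoxantrone or topotecan ± non-toxic modulator (0.5–3.0 μM) for 72 h, with DMSO up to 0.5%. IC50 came from fitted curves (mean ± SD, three experiments). Fold-reversal = IC50 without modulator ÷ IC50 with modulator.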

Series [7] relates to HEK293. Kind of series: Induction of Calcein-AM accumulation in HEK293 cells at 20 uM incubated for 10 mins by FACScan flow cytometry. It is filed as cell-based. The following applies: human, hek293, 10 min. Put shortly: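 Parental HEK293 cells (3 × 10^5) were resuspended in IMDM with 5% FCS and given calcein-AM with or without 20 μM modulator for 10 min. Intracellular calcein (ex 485/em 535 nm) was measured by flow cytometry; at least three independent experiments.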

Series [8] deals with HEK293. Kind of series: Induction of pheophorbide A accumulation in HEK293 cells at 20 uM incubated for 1 hr by FACScan flow cytometry. It counts as cell-based. As to conditions: human, hek293, 1 h. Put shortly: (§3)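 Cells held drug-free 7 days. 3 × 10^5 cells were suspended in IMDM with 5% FCS and loaded with pheophorbide A (ex 395/em 670 nm) for 1 h, with or without LCA (20 μM for single-concentration accumulation) or Ko143 3 μM as reference. Read immediately by flow cytometry. Efflux inhibition was run over a concentration range; mean ± SD of three experiments.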
On the technique in general: Flow cytometry measures light scatter and fluorescence of single cells or particles in a stream.

For the next series, the system named is S1. Kind of series: Induction of apoptosis in human S1 cells assessed as early apoptotic cells at 10 uM incubated for 48 hrs in presence of topotecan by annexin V/propidium iodide staining based flow cytometry (reference value: 2%). It is filed as functional. Put shortly:
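S1 cells were exposed for 48 h to DMSO, 10 μM compound, 5 μM topotecan, or 5 μM topotecan plus 10 μM compound. They were then stained with 1.25 μg/mL annexin V–FITC and 0.1 mg/mL PI for 15 min at room temperature. 10000 cells per sample were analysed by flow cytometry; three independent experiments.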

For series [9], the target named is T1, Broad substrate specificity ATP-binding cassette transporter ABCG2. The series can be described thus: Reversal of human ABCG2-mediated multidrug resistance in HEK293/R482 cells assessed as potentiation of topotecan-induced cytotoxicity after 72 hrs by CCK8 assay. It counts as cell-based. In a few lines: as §2
The target is the same in series [10]. Kind of series: Modulation of ABCG2 (unknown origin) expressed in S1-M1-80 cells assessed as increase in intracellular pheophorbide A accumulation at 20 uM incubated for 1 hr by FACScan flow cytometry. It is filed as cell-based. As to conditions: s1-m1-80, 1 h. Put shortly: as §3
Series [11] has as its target T2, Multidrug resistance-associated protein 1. The series can be described thus: Reversal of human ABCC1-mediated multidrug resistance in HEK293/MRP1 cells assessed as fold-change in etoposide IC50 at 3 uM after 72 hrs by CCK8 relative to etoposide IC50. It counts as cell-based. Put shortly:
as §2

For orientation: IC50 means the concentration at which inhibition is half-maximal.

T2 sequence (P33527 whole entry): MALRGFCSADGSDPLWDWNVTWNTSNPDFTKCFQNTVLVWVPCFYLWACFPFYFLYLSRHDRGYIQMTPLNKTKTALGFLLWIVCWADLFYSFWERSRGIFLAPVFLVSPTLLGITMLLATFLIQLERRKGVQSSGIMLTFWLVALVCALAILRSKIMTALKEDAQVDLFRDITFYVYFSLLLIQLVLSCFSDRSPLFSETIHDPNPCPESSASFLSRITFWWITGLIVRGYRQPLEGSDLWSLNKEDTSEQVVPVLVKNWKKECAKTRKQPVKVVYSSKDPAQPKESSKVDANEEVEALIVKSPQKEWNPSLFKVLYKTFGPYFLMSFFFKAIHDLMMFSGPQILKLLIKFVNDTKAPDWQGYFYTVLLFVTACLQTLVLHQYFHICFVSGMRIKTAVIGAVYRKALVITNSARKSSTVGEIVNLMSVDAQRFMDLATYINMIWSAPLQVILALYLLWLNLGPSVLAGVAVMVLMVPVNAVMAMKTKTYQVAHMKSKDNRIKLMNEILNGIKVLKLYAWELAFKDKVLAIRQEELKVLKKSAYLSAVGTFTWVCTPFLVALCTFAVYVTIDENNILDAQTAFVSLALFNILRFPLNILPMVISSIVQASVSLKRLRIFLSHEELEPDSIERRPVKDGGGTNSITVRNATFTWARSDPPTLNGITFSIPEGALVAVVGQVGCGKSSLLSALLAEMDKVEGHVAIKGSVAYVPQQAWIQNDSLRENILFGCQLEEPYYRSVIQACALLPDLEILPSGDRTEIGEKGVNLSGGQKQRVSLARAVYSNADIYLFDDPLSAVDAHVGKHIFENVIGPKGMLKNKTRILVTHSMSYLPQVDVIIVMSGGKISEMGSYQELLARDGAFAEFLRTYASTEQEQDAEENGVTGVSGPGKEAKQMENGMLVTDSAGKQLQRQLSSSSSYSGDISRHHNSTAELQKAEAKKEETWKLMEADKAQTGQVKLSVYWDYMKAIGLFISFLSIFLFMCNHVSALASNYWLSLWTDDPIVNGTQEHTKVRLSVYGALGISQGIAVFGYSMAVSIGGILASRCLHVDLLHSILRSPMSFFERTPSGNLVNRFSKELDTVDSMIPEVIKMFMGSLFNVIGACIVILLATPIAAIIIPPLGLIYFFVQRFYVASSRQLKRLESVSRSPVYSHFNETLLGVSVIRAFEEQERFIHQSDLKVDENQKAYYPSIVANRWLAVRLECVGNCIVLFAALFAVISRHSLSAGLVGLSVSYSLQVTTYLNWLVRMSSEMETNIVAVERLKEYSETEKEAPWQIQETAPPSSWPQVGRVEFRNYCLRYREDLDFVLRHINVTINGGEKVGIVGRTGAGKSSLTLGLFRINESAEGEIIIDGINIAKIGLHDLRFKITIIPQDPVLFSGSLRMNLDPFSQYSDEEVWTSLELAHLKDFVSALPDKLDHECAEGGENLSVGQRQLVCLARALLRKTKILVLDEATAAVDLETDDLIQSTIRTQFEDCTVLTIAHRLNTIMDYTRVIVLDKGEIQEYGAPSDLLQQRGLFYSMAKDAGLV

Take `C=CC(C)(C)c1cc(/C=C/C(=O)c2ccc(O)cc2)c(OC)cc1O` [LICOAGROCHACONE A]: the “fold change (FC)” value in series [1] was determined as 1.9; in the series on HEK293 [4], 1; in [5], 9.2; in [6] it was 4.6; in series [11], 1.1. In the series with HEK293 [2], this compound returned an IC50 of 10 to 50 µM. For the same compound, the Activity result in series [3] is “Not Active”; with HEK293 [7], “Non-Toxic”; in the series on HEK293 [8], “Non-Toxic”; with S1, 30.3%; in series [9], “Dose-dependent effect”; in series [10] it was “Active”.

Values taken from ChEMBL document CHEMBL4627381, “Licochalcone A Selectively Resensitizes ABCG2-Overexpressing Multidrug-Resistant Cancer Cells to Chemotherapeutic Drugs” (J Nat Prod, 2020).
